In ChEMBL document CHEMBL1156065, “Structure-activity relationship study on alpha1 adrenergic receptor antagonists from beer” (Bioorg Med Chem Lett, 2009) one finds IC50 data, which are given here for nine compounds.

As usually defined, the IC50 is the point on the concentration scale where inhibition reaches its midpoint.

Assay [1] has as its target T1, Alpha-1A adrenergic receptor (Rattus norvegicus, UniProt P43140).
T1 sequence (P43140 whole entry): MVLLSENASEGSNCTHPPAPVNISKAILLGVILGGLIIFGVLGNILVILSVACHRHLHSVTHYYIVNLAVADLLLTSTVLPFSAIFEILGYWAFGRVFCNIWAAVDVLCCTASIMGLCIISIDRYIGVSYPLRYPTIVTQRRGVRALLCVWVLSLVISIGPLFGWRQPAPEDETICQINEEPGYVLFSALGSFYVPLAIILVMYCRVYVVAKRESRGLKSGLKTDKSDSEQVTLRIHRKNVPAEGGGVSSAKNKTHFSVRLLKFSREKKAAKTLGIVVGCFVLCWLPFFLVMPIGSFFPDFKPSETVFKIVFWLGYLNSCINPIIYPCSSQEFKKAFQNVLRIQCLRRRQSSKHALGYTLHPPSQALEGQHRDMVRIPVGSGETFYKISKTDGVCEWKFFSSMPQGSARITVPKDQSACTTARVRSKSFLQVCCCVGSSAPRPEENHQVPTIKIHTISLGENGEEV
Briefly: Displacement of [3H]prazosin from rat salivary gland alpha1A adrenoceptor. Put shortly:
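Rat salivary gland homogenate incubated with test samples and 0.06 nM [3H]-prazosin at 22 °C for 60 min. Stopped by vacuum filtration through glass-fiber filters, washed with 50 mM Tris–HCl, counted by liquid scintillation. Nonspecific binding defined with phentolamine and subtracted from total binding. IC50 taken as the concentration inhibiting specific binding by 50%.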

For assay [2], the target named is T1, Alpha-1A adrenergic receptor. Briefly: Antagonist activity at rat alpha1A adrenoceptor assessed as inhibition of phenylephrine-induced contraction of caudal artery. Type of assay: functional, tissue-based. Put shortly: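 Isometric tension at 1 g resting load, equilibrated 30 to 60 min with repeated washes. Contraction induced by submaximal phenylephrine. After the response stabilized, test sample was added at increasing concentrations, up to 15 min per concentration or until the response was stable.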

With `N=C(N)NCCCCNC(=O)/C=C/c1ccc2c(c1)[C@H](C(=O)NCCCCNC(=N)N)[C@H](c1ccc(O)cc1)O2` [APERIDINE], the IC50 in assay [1] is 0.42 µM; in assay [2], 4.9 µM.
For the compound `N=C(N)NCCCCNC(=O)[C@@H]1c2cc(/C=C/C(=O)O)ccc2O[C@H]1c1ccc(O)cc1`, the IC50 in assay [1] and in assay [2] was greater than 100 µM each time.
For the compound `COC(=O)[C@@H]1c2cc(/C=C/C(=O)NCCCCNC(=N)N)ccc2O[C@H]1c1ccc(O)cc1`, the IC50 was found to be 0.56 µM in assay [1] and 9.72 µM in assay [2].
The like results for `COC(=O)[C@H]1c2cc(/C=C/C(=O)NCCCCNC(=N)N)ccc2O[C@@H]1c1ccc(O)cc1` were, in that order, 2.16 µM and 42.2 µM.
As for `N=C(N)NCCCCNC(=O)/C=C/c1ccc2c(c1)[C@@H](C(=O)NCCCCNC(=N)N)[C@H](c1ccc(O)cc1)O2`, the results for the IC50 in assay [1] and in assay [2] were 0.29 µM and 14.3 µM, respectively.
Turning to `N=C(N)NCCCCNC(=O)/C=C/c1ccc2c(c1)[C@H](C(=O)NCCCCNC(=N)N)[C@@H](c1ccc(O)cc1)O2` [HORDATINE A], the IC50 in assay [1] is 0.31 µM; in assay [2], 19.3 µM.
With `N=C(N)NCCCCNC(=O)[C@H]1c2cc(/C=C/C(=O)O)ccc2O[C@@H]1c1ccc(O)cc1`, the IC50 in assay [1] and in assay [2] was greater than 100 µM throughout.
For the compound `N=C(N)NCCCCNC(=O)/C=C/c1ccc2c(c1)[C@@H](C(=O)NCCCCNC(=N)N)[C@@H](c1ccc(O)cc1)O2`, the IC50 is 2.44 µM in assay [1] and 17.7 µM in assay [2].
Take `N=C(N)NCCCCNC(=O)/C=C/c1ccc(O)cc1`: the IC50 is 57.6 µM in assay [1] and greater than 100 µM in assay [2].
